Measured values as given in ChEMBL document CHEMBL1124427, “Studies on prodrugs. 11. Synthesis and antimicrobial activity of N-[(4-methyl-5-methylene-2-oxo-1,3-dioxolan-4-yl)oxy]norfloxacin ” (J Med Chem, 1989).
Values after ≈ are worked out from the molar mass of the structure shown.

Tests used:
Staphylococcus aureus [1] = experiment: Minimum inhibitory concentration tested against Staphylococcus aureus FDA207PJC-1; assay type: functional
In short: (§1)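 Agar dilution used serial 2-fold dilutions in Mueller-Hinton agar, with plate concentrations of 0.006–100 µg/mL and an inoculum of about 10^8 cfu/mL.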

[2] = Area under curve value of compound per hour after oral administration; assay type: ADME
In short: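 Mice were dosed orally at the equivalent of 50 mg/kg NFLX, suspended in 0.5% sodium (carboxymethyl)cellulose. They were killed by bleeding at 0.25, 0.5, 1.0, 2.0, 3.0 and 4.0 h. Serum NFLX was measured by HPLC with UV detection at 280 nm, and AUC was expressed in µg/mL per h.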

Klebsiella pneumoniae = experiment: Minimum inhibitory concentration tested against Klebsiella pneumoniae PC1602; assay type: functional; in short: as §1
[3] = Lethal dose of compound after peroral administration in rats; assay type: toxicity, organism-based; conditions: rat, in vivo, po
In short: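 Each compound was given orally as a suspension in 0.5% CMC. Deaths were counted over 1 week, and LD50 was calculated by the method of Weil.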

Escherichia coli [4] = experiment: Effective dose of compound against Escherichia coli KC-14 in mice after oral administration
Escherichia coli [5] = experiment: (§2) Minimum inhibitory concentration tested against Escherichia coli KC-14; assay type: functional
In short: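 MIC by serial 2-fold agar dilution on Mueller-Hinton agar, with an inoculum of about 10^8 cfu/mL and plate concentrations of 0.006–100 μg/mL.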

Pseudomonas aeruginosa [6] = experiment: Oral efficacy of compound after peroral administration on systemic infection by Pseudomonas aeruginosa E-2; assay type: functional
In short: (§3)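 Groups of five male ddY mice (20 ± 2 g) were given 0.5 mL of bacteria intraperitoneally at 10 or 100 times the 50% lethal dose. One hour after infection they were treated orally with compound suspended in 0.5% sodium (carboxymethyl)cellulose. Survival was scored at 1 week, and ED50 is given with 95% confidence limits.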

Proteus vulgaris = experiment: Minimum inhibitory concentration tested against Proteus vulgaris OX-19; assay type: functional; in short: as §1
Pseudomonas aeruginosa [7] = experiment: Minimum inhibitory concentration tested against Pseudomonas aeruginosa E-2; assay type: functional; in short: as §1
Escherichia coli [8] = experiment: Oral efficacy of compound after peroral administration on systemic infection by Escherichia coli KC-14; assay type: functional; in short: as §3
Serratia marcescens = experiment: Minimum inhibitory concentration tested against Serratia marcescens LAM 1184; assay type: functional; in short: as §1
Bacillus subtilis = experiment: Minimum inhibitory concentration tested against Bacillus subtilis ATCC 6633; assay type: functional; in short: as §1
Escherichia coli [9] = experiment: Effective dose of compound against Escherichia coli KC-14 in mice after oral administration; remark: listed apart in the source
Escherichia coli [10] = experiment: as §2; assay type: functional; in short: as §1; remark: listed apart in the source
Escherichia coli [11] = experiment: Oral efficacy of compound after peroral administration on systemic infection by Escherichia coli KC-14 in rat; assay type: functional
Staphylococcus aureus [12] = experiment: Oral efficacy of compound after peroral administration on systemic infection by Staphylococcus aureus IID803; assay type: functional; in short: as §3

SMILES | MIC (Staphylococcus aureus [1]) [µg/mL] | AUC [2] [ng·h/mL] | MIC (Klebsiella pneumoniae) [µg/mL] | LD50 [3] [mg/kg] | ED50 (Escherichia coli [4]) [mg/kg] | MIC (Escherichia coli [5]) [µg/mL] | ED50 (Pseudomonas aeruginosa [6]) [mg/kg] | MIC (Proteus vulgaris) [µg/mL] | MIC (Pseudomonas aeruginosa [7]) [µg/mL] | ED50 (Escherichia coli [8]) [mg/kg] | MIC (Serratia marcescens) [µg/mL] | MIC (Bacillus subtilis) [µg/mL] | ED50 (Escherichia coli [9]) [mg/kg] | MIC (Escherichia coli [10]) [µg/mL] | ED50 (Escherichia coli [11]) [mg/kg] | ED50 (Staphylococcus aureus [12]) [mg/kg]
CCn1cc(C(=O)O)c(=O)c2cc(F)c(N3CCNCC3)cc21 [NORFLOXACIN] | 0.19 (≈ 0.595 µM) | 1800 | 0.05 (≈ 0.157 µM) | > 4000 | 3.13 | 0.1 (≈ 0.313 µM) | 77.1 | 0.05 (≈ 0.157 µM) | 0.39 (≈ 1.22 µM) | 3.15 | 0.19 (≈ 0.595 µM) | 0.19 (≈ 0.595 µM) |  |  |  | 
C=C1OC(=O)OC1(C)ON1CCN(c2cc3c(cc2F)c(=O)c(C(=O)O)cn3CC)CC1 (stereo not given) | 0.78 (≈ 1.74 µM) | 5400 | 0.1 (≈ 0.224 µM) | > 4000 |  |  | 17.7 | 0.05 (≈ 0.112 µM) | 6.25 (≈ 14 µM) | 1.31 | 3.12 (≈ 6.97 µM) | 0.19 (≈ 0.425 µM) | 1.31 | 1.56 (≈ 3.49 µM) | 2.68 | 70.7
CCn1cc(C(=O)O)c(=O)c2cc(F)c(N3CCN(Cc4oc(=O)oc4C)CC3)cc21 | 0.39 (≈ 0.904 µM) | 5700 | 0.1 (≈ 0.232 µM) | > 4000 | 1.93 | 0.2 (≈ 0.464 µM) | 20.3 | 0.1 (≈ 0.232 µM) | 1.56 (≈ 3.62 µM) | 1.93 | 0.39 (≈ 0.904 µM) | 0.19 (≈ 0.44 µM) |  |  | 6.16 | 93.3
